Laboratory results taken from BindingDB's records for doi:10.1016/j.bmc.2016.04.060 (Chugai Pharmaceutical, 2016).

Biological target: Phosphatidylinositol 3-kinase regulatory subunit alpha/4,5-bisphosphate 3-kinase catalytic subunit alpha isoform (Homo sapiens, UniProt P27986+P42336)
Experiment: Inhibition of human PI3K p110alpha/p85alpha expressed in baculovirus preincubated for 20 mins followed by addition of phosphorylate phosphatidylinositol-4,5-bisphosphate as substrate and ATP measured after 15 mins by AlphaScreen competition assay
In short: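 Purified baculovirus-expressed human p110/p85α preincubated with compound 20 min at room temperature. Then 4 µM PI(4,5)P2 and 10 µM ATP (5 mM Hepes pH 7.5, 2.5 mM MgCl2) added for 15 min at 37 °C. PIP3 product detected by AlphaScreen competition using GST-GRP1, biotin-PIP3 and anti-GST acceptor/streptavidin donor beads, 1 h at room temperature.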

Sequence of Phosphatidylinositol 3-kinase regulatory subunit alpha/4,5-bisphosphate 3-kinase catalytic subunit alpha isoform (P27986 whole entry, canonical isoform): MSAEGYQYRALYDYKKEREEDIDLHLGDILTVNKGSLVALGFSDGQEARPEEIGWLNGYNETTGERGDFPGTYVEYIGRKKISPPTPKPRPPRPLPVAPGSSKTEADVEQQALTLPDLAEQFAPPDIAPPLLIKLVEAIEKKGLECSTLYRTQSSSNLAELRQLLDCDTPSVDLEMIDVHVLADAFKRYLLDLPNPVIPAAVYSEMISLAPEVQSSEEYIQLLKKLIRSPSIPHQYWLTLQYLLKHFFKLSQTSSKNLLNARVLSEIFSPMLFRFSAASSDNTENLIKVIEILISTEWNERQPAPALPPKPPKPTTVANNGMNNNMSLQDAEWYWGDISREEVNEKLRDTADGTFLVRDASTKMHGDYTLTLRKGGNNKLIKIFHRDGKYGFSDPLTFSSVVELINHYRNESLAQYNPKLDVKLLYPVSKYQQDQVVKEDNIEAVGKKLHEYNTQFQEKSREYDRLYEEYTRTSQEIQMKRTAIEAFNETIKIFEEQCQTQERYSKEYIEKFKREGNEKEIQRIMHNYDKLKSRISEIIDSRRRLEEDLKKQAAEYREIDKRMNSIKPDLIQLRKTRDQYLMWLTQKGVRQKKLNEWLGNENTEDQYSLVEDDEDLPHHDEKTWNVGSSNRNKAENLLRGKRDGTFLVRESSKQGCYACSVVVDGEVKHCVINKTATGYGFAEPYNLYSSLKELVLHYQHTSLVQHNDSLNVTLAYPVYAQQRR
Sequence of Phosphatidylinositol 3-kinase regulatory subunit alpha/4,5-bisphosphate 3-kinase catalytic subunit alpha isoform (P42336 whole entry, canonical isoform): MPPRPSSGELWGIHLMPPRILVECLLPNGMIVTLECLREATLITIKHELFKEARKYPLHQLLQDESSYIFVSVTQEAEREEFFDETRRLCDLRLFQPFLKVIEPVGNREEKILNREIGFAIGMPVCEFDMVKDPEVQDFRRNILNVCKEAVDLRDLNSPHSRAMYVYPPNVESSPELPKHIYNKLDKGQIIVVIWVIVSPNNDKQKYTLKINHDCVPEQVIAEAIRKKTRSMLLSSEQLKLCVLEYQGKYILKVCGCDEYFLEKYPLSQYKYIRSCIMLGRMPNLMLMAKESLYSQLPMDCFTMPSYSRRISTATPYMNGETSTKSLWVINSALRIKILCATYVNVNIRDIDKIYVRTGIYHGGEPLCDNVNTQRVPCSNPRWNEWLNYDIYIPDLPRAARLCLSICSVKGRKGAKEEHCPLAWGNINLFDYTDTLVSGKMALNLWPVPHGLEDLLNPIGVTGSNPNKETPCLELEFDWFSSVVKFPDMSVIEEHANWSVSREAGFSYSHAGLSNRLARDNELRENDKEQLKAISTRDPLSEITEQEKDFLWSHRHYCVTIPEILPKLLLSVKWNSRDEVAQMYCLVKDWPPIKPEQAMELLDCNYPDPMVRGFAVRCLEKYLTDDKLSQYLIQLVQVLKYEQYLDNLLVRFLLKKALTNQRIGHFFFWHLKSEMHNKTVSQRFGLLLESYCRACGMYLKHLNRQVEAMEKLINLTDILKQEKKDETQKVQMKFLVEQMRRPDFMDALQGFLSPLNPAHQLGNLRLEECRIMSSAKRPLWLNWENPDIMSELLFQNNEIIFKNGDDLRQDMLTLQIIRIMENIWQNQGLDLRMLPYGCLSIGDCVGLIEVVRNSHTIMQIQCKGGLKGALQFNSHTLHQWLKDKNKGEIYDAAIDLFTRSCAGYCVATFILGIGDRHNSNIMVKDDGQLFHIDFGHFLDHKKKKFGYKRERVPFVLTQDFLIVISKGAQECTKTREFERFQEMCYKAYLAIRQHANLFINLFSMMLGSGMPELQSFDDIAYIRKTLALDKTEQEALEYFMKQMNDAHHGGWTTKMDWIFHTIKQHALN

| Compound | IC50 |
| --- | --- |
| CCN1CCN(c2cc(F)c(NC(=O)N3CCc4c(-c5cnc(N)nc5)nc(N5CCOCC5)nc43)c(F)c2)CC1 | 22 nM |
| CCN1CCN(c2ccc(NC(=O)N3CCc4c(-c5cnc(N)nc5)nc(N5CCOCC5)nc43)c(C)c2)CC1 | 10 nM |
